Compound activity (PubChem BioAssay)
mIAP inh – mouse IAP inhibition | inhibition, % at 10 µM | purified mouse IAP, CDP-Star luminescence, 30 min | 330,000 compounds, 0.2% hits;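 active means inhibition of at least 40% at 10 µM in the primary screen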;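 further: plate controls were DMSO with enzyme for no effect and no enzyme wells for full effect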
hIAP block – human IAP inhibition. P09923. purified IAP, CDP-Star luminescence, 30 min. inhibition, % at 10 µM. 330,000 compounds, 0.12% hits;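 active means inhibition reaching a set limit with compound at 10 µM in the primary screen, cut at about 35% in these data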;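 further: plate controls were DMSO wells with enzyme for no effect and no-enzyme buffer wells for full effect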
Target sequence (P09923 whole entry, looked up): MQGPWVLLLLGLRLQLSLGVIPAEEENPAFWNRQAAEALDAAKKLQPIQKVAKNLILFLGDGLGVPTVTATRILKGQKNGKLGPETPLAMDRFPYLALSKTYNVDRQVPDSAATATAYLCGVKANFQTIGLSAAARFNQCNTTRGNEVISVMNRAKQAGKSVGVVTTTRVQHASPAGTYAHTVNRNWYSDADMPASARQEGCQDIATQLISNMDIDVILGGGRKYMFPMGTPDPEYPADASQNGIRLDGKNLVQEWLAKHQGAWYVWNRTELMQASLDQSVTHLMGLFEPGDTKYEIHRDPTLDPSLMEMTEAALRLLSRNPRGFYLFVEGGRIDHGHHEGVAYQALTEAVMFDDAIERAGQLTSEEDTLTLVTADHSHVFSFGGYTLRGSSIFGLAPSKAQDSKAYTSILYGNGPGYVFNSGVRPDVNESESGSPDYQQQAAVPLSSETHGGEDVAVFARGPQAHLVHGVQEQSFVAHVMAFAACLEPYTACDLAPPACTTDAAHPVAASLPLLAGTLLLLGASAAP
hIAP act – human IAP activation; P09923; purified human IAP, CDP-Star luminescence, 30 min; stronger effect = higher value; 1 = vehicle-only enzyme, 0 = enzyme-free background; activation factor at 10 µM; 330,000 compounds, 0.16% hits; AID 2524;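 active means activation factor of the enzyme at least 2-fold when tested at 20 µM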
bIAP activator – intestinal alkaline phosphatase (bovine) activation | 200,000 compounds, 0.17% hits | purified bovine IAP, CDP-star luminescence, 30 min; stronger effect = higher value; fold of DMSO-control signal, blank-subtracted | AID 1016 | activation factor at 20 µM;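 active means activation factor of 2 or more at 20 µM, a signal rise over negative controls twice the positive control's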
mIAP act – mouse IAP activation | muIAP, CDP-Star luminescence, 30 min; stronger effect = higher value; 1 = vehicle-only enzyme signal, 0 = enzyme-free wells | activation factor at 10 µM | 330,000 compounds, 0.24% hits | AID 2805;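 active means activation factor of at least 2 at 20 µM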
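System: mouse IAP enzyme. Reagent: CDP-Star chemiluminescent phosphatase substrate. Benchmarks: DMSO wells, no-enzyme wells. Times: 30 min enzyme-substrate-compound incubation at room temperature. Detection: luminescence from enzymatic CDP-Star hydrolysis. Doses: test compounds delivered from DMSO solution.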
bIAP inhibitor – intestinal alkaline phosphatase (bovine) inhibition; purified bovine IAP, CDP-star luminescence, 30 min; 190,000 tested, under 10 active; inhibition, % at 20 µM;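 active means over 50% inhibition of intestinal alkaline phosphatase at 20 µM in the single-dose screen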
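System: purified bovine intestinal alkaline phosphatase (IAP) enzyme; Input: IAP diluted 1/65,000,000 in the well; Measured by: CDP-star luminescence signal; Compound dosing: 20 µM single dose; Incubation: 30 min reaction at room temperature.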
hIAP act confirm – human IAP activation confirmation; shares compounds with hIAP act; purified IAP, CDP-Star luminescence, 30 min; stronger effect = lower value; activation (%Activity, negative = activation), % at 8.3 µM; 880 compounds, 10% hits; AID 434926;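 active means at least twofold enzyme activation in any of six single-dose repeats, which the averaged readout prints as negative percent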
Numbers without * were called inactive; x = no result shown. In the library only some 0.72% were active in any assay of this set; here they are far more common.

SMILES | mIAP inh | hIAP block | hIAP act | bIAP activator | mIAP act | bIAP inhibitor | hIAP act confirm
Cc1nn2c(C(F)(F)F)cc(-c3ccc(Cl)cc3)nc2c1C(=O)N1CCOCC1 | -2 | -177 | 2.8* | 0.9 | 1 | 8 | 8
C=CCNC(=S)NNC(=O)c1ccco1 | 10 | -37 | 1.4 | 1.3 | 0.9 | -26 | x
Cc1nnc(SCC(=O)NCc2cccs2)n1-c1ccccc1 | 11 | -113 | 2.1* | 0.9 | 0.89 | 8 | 15
Cc1cc2cc3c(cc2nc1SCC(=O)Nc1nc(C)c(C)s1)OCO3 | 4 | -116 | 2.2* | 1 | 0.96 | 4 | 44
C=CC[C@H](CC(=O)OC(C)(C)C)C(=O)OC[C@@H]1CCCN1C(=O)[C@H](CC=C)CC(=O)N[C@H](CO)Cc1ccccc1 | -5 | -4 | 1 | x | 1 | x | x
Oc1cccc(/C=N/N=C/c2cccc(O)c2O)c1O | 36 | -101 | 2* | x | 0.64 | x | -57
Cc1cc(NS(=O)(=O)c2ccc(NC(=O)C(C(C)C)N3C(=O)c4ccccc4C3=O)cc2)nc(C)n1 (stereo unspecified) | -1 | 39* | 0.61 | 1 | 1 | -3 | -41
COC(=O)c1cc(NC(=O)Cn2nc(C)n3cccc3c2=O)cc(C(=O)OC)c1 | -4 | 39* | 0.61 | x | 1 | x | -4
COc1ccc(NCc2ccc(OC)c(OC)c2)cc1 | 7 | 38* | 0.62 | 1 | 0.93 | 0 | -30
O=c1c(O[C@@H]2O[C@H](CO)[C@H](O)[C@H](O)[C@H]2O)c(-c2ccc(O)c(O)c2)oc2cc(O)cc(O)c12 | x | x | x | 1.1 | x | -7 | x
COc1ccc(NC(=O)Nc2cc(C)ccc2OC)cc1 | -3 | 2 | 0.98 | 0.9 | 1 | 11 | x
CCCCCN1CC(O)=C(c2nc3ccccc3[nH]2)C1=N | -30 | -111 | 2.1* | 1.1 | 1.3 | -13 | -45
Nc1c(-c2ccc(Cl)cc2)cnc2c(-c3ccccc3)cnn12 | 7 | 12 | 0.88 | x | 0.93 | x | x
NS(=O)(=O)c1cccc(NC(=O)CSc2nnc3n2CCCCC3)c1 | 13 | 0 | 1 | x | 0.87 | x | x
Cc1ccccc1CN1CCC(n2nccc2NC(=O)CCCc2ccccc2)CC1 | -89 | -190 | 2.9* | x | 1.9 | x | 26
COc1cc(OC)cc(C(=O)NNC(=O)c2cc(S(=O)(=O)N3CCOCC3)ccc2F)c1 | 10 | 3 | 0.97 | x | 0.9 | x | x
CCCNC(=S)NNC(=O)c1cc(C2CC2)nc2ccccc12 | 5 | -117 | 2.2* | x | 0.95 | x | 0
COc1ccc2nc3cc(Cl)ccc3c(Nc3cc(CN4CCCC4)c(O)c(CN4CCCC4)c3)c2n1 | 12 | 43* | 0.57 | x | 0.88 | x | -60*
COc1ccc(S(=O)(=O)N(C)c2ccc(C(=O)N3CCC(C(N)=O)CC3)cc2)cc1OC | 2 | -16 | 1.2 | 1.1 | 0.98 | -11 | x
Cc1ccc(C(=O)NNC(=O)CCCCC(=O)NNC(=O)c2ccc(C)cc2)cc1 | -4 | -131 | 2.3* | x | 1 | x | -23
Cc1nc(SCC(=O)Nc2ccc(OCc3ccccc3)cc2)n[nH]1 | 7 | -39 | 1.4 | 1 | 0.93 | -3 | x
CC(C)Oc1ccc(C(=O)Nc2ncn[nH]2)cc1 | -8 | -101 | 2* | x | 1.1 | x | -65*
O=C(/C=C/c1ccccc1[N+](=O)[O-])N1CCN(C(=O)c2ccco2)CC1 | 2 | -7 | 1.1 | 1.1 | 0.98 | -11 | x
Cc1ccccc1NC(=O)Cn1nc(C)n2cccc2c1=O | 6 | 13 | 0.87 | x | 0.94 | x | x
CC(C(=O)Nc1ccc(O)cc1C(=O)O)N1C(=O)/C(=C\c2cccs2)SC1=S (stereo unspecified) | 18 | -10 | 1.1 | x | 0.81 | x | x
SMILES | mIAP inh | hIAP block | hIAP act | bIAP activator | mIAP act | bIAP inhibitor | hIAP act confirm
Cc1ccc(NC(=O)NC2CCCc3ccccc32)cc1 (stereo unspecified) | -55 | 4 | 0.96 | x | 1.5 | x | x
Cc1onc(-c2ccccc2)c1C(=O)NCC(=O)Nc1cc(Cl)ccc1Cl | -15 | 15 | 0.85 | x | 1.1 | x | x
N#CC1=C2SCN(c3ccccc3)CN2C(=O)CC1c1cccs1 (stereo unspecified) | 35 | -2 | 1 | 0.9 | 0.65 | 6 | x
COc1cc(/C=C2\SC(=S)N(NC(=O)c3ccncc3)C2=O)ccc1O | 37 | 35* | 0.65 | x | 0.63 | x | -3
O=C(CNC(=S)N(CCCN1CCOCC1)Cc1cccs1)NCCN1CCOCC1 | -2 | 7 | 0.93 | 0.9 | 1 | 15 | x
O=S(=O)(c1ccc2ccccc2c1)n1cccn1 | -3 | 41* | 0.59 | x | 1 | x | -3
Nn1c(SCC(=O)Nc2ccc(OC(F)F)cc2)nnc(Cc2ccccc2)c1=O | 7 | -8 | 1.1 | x | 0.93 | x | x
COc1ccccc1C1CN(c2ccccc2)N=C1c1cccs1 (stereo unspecified) | -53 | 60* | 0.4 | 1.2 | 1.5 | -25 | -128*
O=C(NNc1c2ccccc2nc2ccccc12)c1ccccc1O | 17 | 12 | 0.88 | 1 | 0.83 | -2 | x
Cc1ccccc1NC(=O)C(C)n1c2ccccc2c2nc(=O)cc(C)n21 (stereo unspecified) | -16 | -10 | 1.1 | x | 1.2 | x | x
O=C(N/N=C/c1ccc2cccnc2c1)c1nc2ccccc2c(=O)[nH]1 | 9 | -167 | 2.7* | x | 0.91 | x | -193*
CCCCCN(C(=O)CCC(=O)OCC(=O)Nc1ccc(C)cc1F)c1c(N)n(CCCC)c(=O)[nH]c1=O | 2 | -13 | 1.1 | x | 0.98 | x | x
CC(C)NC(=O)Nc1ccc2c(c1)C(=O)N([C@H](C)CO)C[C@H](C)[C@@H](CN(C)S(=O)(=O)c1cccs1)O2 | -42 | 2 | 0.98 | x | 1.4 | x | x
Cc1cc(OCC(=O)N2CCN(c3ccccc3)CC2)c2c(C)cc(=O)oc2c1 | 7 | 39* | 0.61 | x | 0.93 | x | 3
COc1cccc(CCNC(=O)c2cc(COc3c(F)cccc3F)on2)c1 | 1 | -41 | 1.4 | x | 0.99 | x | x
CC(C)CCC1(C)NC(=O)N(CC(=O)c2ccc[nH]2)C1=O (stereo unspecified) | 6 | -19 | 1.2 | x | 0.94 | x | x
Cc1ccccc1CNC(=O)c1ccccc1N | 0 | 36* | 0.64 | 0.9 | 0.99 | 10 | 37
CCOC(=O)c1cc(CC)sc1NC(=O)CN1CCN(C(=O)c2ccco2)CC1 | 9 | -11 | 1.1 | x | 0.91 | x | x
N#Cc1ccc(OCC(=O)NNC(=S)NC(=O)C2CC2)cc1 | 22 | -121 | 2.2* | x | 0.78 | x | 0
Cn1c(CNC(=O)CNC(=O)c2cccc(F)c2)cc(=O)n(C)c1=O | -3 | 3 | 0.97 | x | 1 | x | x
N#CC(C#N)=Cc1c(N2CCN(c3ccccc3)CC2)nc2ccccn2c1=O | 12 | 11 | 0.89 | x | 0.88 | x | x
Cn1cc(C(=O)C(F)(F)F)c2ccccc21 | 5 | -24 | 1.2 | 1 | 0.95 | -3 | x
S=C(NCc1ccc(Cl)cc1)Nc1ccccc1Cl | -52 | 11 | 0.89 | 0.9 | 1.5 | 6 | x
CS(=O)(=O)c1ccc(Cl)c(NC(=O)Cc2ccsc2)c1 | -2 | 36* | 0.64 | x | 1 | x | 5
